Values joined by “and” are separate entries in the source; they are usually repeats but may differ in a detail not shown here. Equal values may be shown once. Read-outs that look alike come from different tables or passages of the source. Each block holds one compound with its values, some of them ahead of it.
Key:
[1] = biological target: FL4 hERG1 channels (F557L) (Homo sapiens, UniProt Q12809, F557L); experiment: Two-electrode voltage clamp, concatenated tetramer FL4 in Xenopus oocytes; format: cell-based; settings: 30 µM ICA, mean ± SEM
Summary of the method: (§1)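 F557L/WT concatenated tetramers were expressed from 50 ng cRNA and recorded 4–8 d later by two-electrode voltage clamp in pH 7.6 HEPES bath, with and without test compound. V0.5act and z came from Boltzmann fits of tails at −70 mV after 4-s steps. Inactivation: 1 s at 40 mV, then 5 s at 30 to −140 mV, with Itail/(Vret−Erev) fitted. Fold increase in Itest at 20 mV over 1–30 µM was fitted logistically (EC50, nH).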

[2] = biological target: WT4 hERG1 channels (Homo sapiens, UniProt Q12809); format: cell-based; settings: for fold increase in Itest (isochronal, 4 s): 10 µM ICA, stated for WT and WT4 together
Summary of the method: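 WT4 tetramers (50 ng cRNA, 4–8 d) were studied by two-electrode voltage clamp in pH 7.6 bath, 2 mM KCl. Tests used 4-s steps, −70 to 50 mV, with tails at −70 mV and Boltzmann fits (V0.5act). Inactivation: 40 mV prepulse, then 5 s at 30 to −140 mV. Concentration-response of Itest at 20 mV or of Itail-max was fitted logistically (EC50, nH). Some Itail-Vret runs used 20 mM KCl bath.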

[3] = biological target: WT hERG1 channels (Homo sapiens, UniProt Q12809); format: cell-based; settings: for fold increase in Itest (isochronal, 4 s): 10 µM ICA, stated for WT and WT4 together
Summary of the method: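 Oocytes were injected with 10 ng cRNA for single WT subunits and recorded 1–3 d later by two-electrode voltage clamp. Bath (mM): 98 NaCl, 2 KCl, 1 CaCl2, 1 MgCl2, 5 HEPES, pH 7.6. Test compound was diluted from a 20 mM DMSO stock just before use. Itest was taken at the end of 4-s steps (−70 to 50 mV); tails at −70 mV were Boltzmann-fitted for V0.5act and z. Mean ± SEM, n = oocytes.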

[4] = Limit of solubility in extracellular solution; format: physicochemical; settings: extracellular solution pH 7.6, diluted from 20-mM DMSO stock
[5] = biological target: FL1/WT1/FL1/WT1 hERG1 channels (F557L) (Homo sapiens, UniProt Q12809, F557L); format: cell-based; settings: 30 µM ICA, mean ± SEM
Summary of the method: as §1

[6] = biological target: WT3/FL1 hERG1 channels (F557L) (Homo sapiens, UniProt Q12809, F557L); experiment: Two-electrode voltage clamp, concatenated tetramer WT3/FL1 in Xenopus oocytes; format: cell-based; settings: 30 µM ICA, mean ± SEM
Summary of the method: as §1

[7] = biological target: FL2/WT2 hERG1 channels (F557L) (Homo sapiens, UniProt Q12809, F557L); experiment: Two-electrode voltage clamp, concatenated tetramer FL2/WT2 in Xenopus oocytes; format: cell-based; settings: 30 µM ICA, mean ± SEM
Summary of the method: as §1

[8] = biological target: FL1/WT3 hERG1 channels (F557L) (Homo sapiens, UniProt Q12809, F557L); experiment: Two-electrode voltage clamp, concatenated tetramer FL1/WT3 in Xenopus oocytes; format: cell-based; settings: 30 µM ICA
Summary of the method: as §1

[9] = biological target: FL1/WT1/FL2 hERG1 channels (F557L) (Homo sapiens, UniProt Q12809, F557L); format: cell-based
Summary of the method: as §1

[10] = biological target: LE1/WT1/LE1/WT1 hERG1 channels (L646E) (Homo sapiens, UniProt Q12809, L646E); format: cell-based; settings: 10 µM PD, mean ± SEM
Summary of the method: (§2)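 Concatenated L646E/WT tetramers: 50 ng cRNA per oocyte, recorded 4–8 d later by two-electrode voltage clamp in pH 7.6 HEPES bath. Activation used 4-s steps, −70 to 50 mV, with Itail at −70 mV Boltzmann-fitted for V0.5act and z. Inactivation used 1 s at 40 mV, then 5 s at 30 to −140 mV; Itail/(Vret−Erev) was Boltzmann-fitted. Fold increase in Itail-max over 1–30 µM was fitted with a logistic equation (EC50, nH).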

[11] = biological target: WT3/LE1 hERG1 channels (L646E) (Homo sapiens, UniProt Q12809, L646E); experiment: Two-electrode voltage clamp, concatenated tetramer WT3/LE1 in Xenopus oocytes; format: cell-based
Summary of the method: as §2

[12] = biological target: LE4 hERG1 channels (L646E) (Homo sapiens, UniProt Q12809, L646E); experiment: Two-electrode voltage clamp, concatenated tetramer LE4 in Xenopus oocytes; format: cell-based; settings: 10 µM PD, mean ± SEM
Summary of the method: as §2

[13] = biological target: LE1/WT1/LE2 hERG1 channels (L646E) (Homo sapiens, UniProt Q12809, L646E); format: cell-based; settings: 10 µM PD, mean ± SEM
Summary of the method: as §2

[14] = biological target: LE2/WT2 hERG1 channels (L646E) (Homo sapiens, UniProt Q12809, L646E); experiment: Two-electrode voltage clamp, concatenated tetramer LE2/WT2 in Xenopus oocytes; format: cell-based; settings: 10 µM PD, mean ± SEM
Summary of the method: as §2

[15] = biological target: LE1/WT3 hERG1 channels (L646E) (Homo sapiens, UniProt Q12809, L646E); experiment: Two-electrode voltage clamp, concatenated tetramer LE1/WT3 in Xenopus oocytes; format: cell-based
Summary of the method: as §2

limit of solubility [4]: 0.03 mM
SMILES: O=C(Nc1ccc(Oc2ccccc2)cc1)c1cccc([N+](=O)[O-])c1 [ICA, 3-nitro-N-(4-phenoxyphenyl) benzamide]
V0.5act (half-point of channel activation) [1]: −18.7 ± 1.0 mV | V0.5inact (V0.5 for C-type inactivation) [1]: −98.8 ± 7.8 mV | z (equivalent charge) for activation [1]: 3.60 ± 0.15 | z for inactivation [1]: 0.69 ± 0.04 | fold increase in Itest (isochronal, 4 s) ([2]; at 20 mV): 20 fold | fold increase in Itest (isochronal, 4 s) ([2]; at −30 mV): 4 fold | effect on Itail at potentials more negative than −100 mV ([2]; 30 µM ICA, WT4, bath solution containing 20 mM KCl): did not cause an increase in Itail | V0.5inact (V0.5 for C-type inactivation) ([2]; 30 µM ICA, WT4, mean ± SEM): 57.8 ± 4.1 mV | z for inactivation ([2]; 30 µM ICA, WT4, mean ± SEM): 1.17 ± 0.05 | nH (Hill coefficient) for increase in Itest at 20 mV ([2]; ICA, WT4): 1.7 | increase in current at Vt of 20 mV, WT4 channels compared with FL1/WT1/FL2 channels ([2]; ICA, ratio WT4 vs FL1/WT1/FL2): ~13 fold | EC50 ([2]; read-out: EC50 for increase in Itest measured at 20 mV, ICA, WT4): 9.1 µM | fold increase in Itest (isochronal, 4 s) ([3]; at 20 mV): 20 fold | fold increase in Itest (isochronal, 4 s) ([3]; at −30 mV): 4 fold | V0.5act (half-point of channel activation) [5]: −29.6 ± 1.6 mV | V0.5inact (V0.5 for C-type inactivation) [5]: −33.7 ± 16.0 mV | z (equivalent charge) for activation [5]: 3.00 ± 0.25 | z for inactivation [5]: 0.56 ± 0.03 | V0.5act (half-point of channel activation) [6]: −36.7 ± 1.1 mV | V0.5inact (V0.5 for C-type inactivation) [6]: 49.9 ± 4.0 mV | z (equivalent charge) for activation [6]: 3.57 ± 0.39 | z for inactivation [6]: 1.21 ± 0.03 | V0.5act (half-point of channel activation) [7]: −37.1 ± 0.4 mV | V0.5inact (V0.5 for C-type inactivation) [7]: −22.4 ± 9.3 mV | z (equivalent charge) for activation [7]: 3.88 ± 0.48 | z for inactivation [7]: 0.46 ± 0.01 | V0.5act (half-point of channel activation) ([8]; mean ± SEM): −34.5 ± 1.5 mV | V0.5inact (V0.5 for C-type inactivation) ([8]; mean ± SEM): 28.5 ± 6.0 mV | z (equivalent charge) for activation ([8]; mean ± SEM): 4.06 ± 0.39 | z for inactivation ([8]; mean ± SEM): 0.95 ± 0.13 | positive shift in V0.5inact ([8]; n = 4): 70 ± 3 mV | V0.5act (half-point of channel activation) ([9]; 30 µM ICA, mean ± SEM): −19.5 ± 2.9 mV | V0.5inact (V0.5 for C-type inactivation) ([9]; 30 µM ICA, mean ± SEM): −72.5 ± 7.7 mV | z (equivalent charge) for activation ([9]; 30 µM ICA, mean ± SEM): 2.80 ± 0.22 | z for inactivation ([9]; 30 µM ICA, mean ± SEM): 0.61 ± 0.05 | shift in V0.5inact ([9]; 30 µM ICA, n = 4): 6.6 ± 1.6 mV | nH (Hill coefficient) for increase in Itest at 20 mV ([9]; ICA): 2.0 | EC50 ([9]; read-out: EC50 for increase in Itest measured at 20 mV, ICA): 11.8 µM

SMILES: O=C(O)c1ccccc1Nc1ccc(CCc2ccc(Cl)c(Cl)c2)cc1 [PD, 2-(4-[2-(3,4-dichloro-phenyl)-ethyl]-phenylamino)-benzoic acid]
V0.5act (half-point of channel activation) [10]: −32.7 ± 0.8 mV | V0.5inact (V0.5 for C-type inactivation) [10]: −43.3 ± 3.4 mV | z (equivalent charge) for activation [10]: 3.45 ± 0.19 | z for inactivation [10]: 1.22 ± 0.07 | EC50 [11]: 4.8 µM | V0.5act (half-point of channel activation) ([11]; 10 µM PD, WT3/LE1, mean ± SEM): −27.1 ± 1.3 mV and −27.1 ± 1.29 mV | V0.5inact (V0.5 for C-type inactivation) ([11]; 10 µM PD, WT3/LE1, mean ± SEM): −33.5 ± 3.7 mV | z (equivalent charge) for activation ([11]; 10 µM PD, WT3/LE1, mean ± SEM): 3.44 ± 0.16 | z for activation (Figure 6 legend) ([11]; 10 µM PD, WT3/LE1, mean ± SEM): 3.44 ± 0.16 | z for inactivation ([11]; 10 µM PD, WT3/LE1, mean ± SEM): 1.44 ± 0.19 | nH (Hill coefficient) for fold increase in Itail-max ([11]; PD, WT3/LE1): 1.4 | increase in Itest measured at the end of 4-s pulses ([2]; 10 µM PD, WT4): about twofold | increase in Itail ([2]; 10 µM PD, WT4, Vret −140 mV after 1-s pulse to 40 mV): 68% | V0.5act (half-point of channel activation) ([2]; 10 µM PD, WT4, mean ± SEM): −26.7 ± 1.0 mV | V0.5inact (V0.5 for C-type inactivation) ([2]; 10 µM PD, WT4, mean ± SEM): −39.4 ± 4.6 mV | z (equivalent charge) for activation ([2]; 10 µM PD, WT4, mean ± SEM): 3.07 ± 0.30 | z for inactivation ([2]; 10 µM PD, WT4, mean ± SEM): 1.26 ± 0.17 | increase in Itest measured at the end of 4-s pulses ([3]; 10 µM PD, WT hERG1): about twofold | V0.5act (half-point of channel activation) ([3]; 10 µM PD, WT hERG1, mean ± SEM): −29.2 ± 14 mV | V0.5inact (V0.5 for C-type inactivation) ([3]; 10 µM PD, WT hERG1, mean ± SEM): −34.7 ± 4.2 mV | z (equivalent charge) for activation ([3]; 10 µM PD, WT hERG1, mean ± SEM): 3.07 ± 0.34 | z for inactivation ([3]; 10 µM PD, WT hERG1, mean ± SEM): 1.19 ± 0.09 | V0.5act (half-point of channel activation) [12]: −32.6 ± 1.2 mV | V0.5inact (V0.5 for C-type inactivation) [12]: −43.6 ± 2.2 mV | z (equivalent charge) for activation [12]: 3.55 ± 0.25 | z for inactivation [12]: 1.52 ± 0.05 | V0.5act (half-point of channel activation) [13]: −30.3 ± 1.4 mV | V0.5inact (V0.5 for C-type inactivation) [13]: −47.7 ± 4.0 mV | z (equivalent charge) for activation [13]: 3.55 ± 0.15 | z for inactivation [13]: 1.31 ± 0.08 | V0.5act (half-point of channel activation) [14]: −31.3 ± 1.0 mV | V0.5inact (V0.5 for C-type inactivation) [14]: −45.5 ± 2.8 mV | z (equivalent charge) for activation [14]: 3.94 ± 0.12 | z for inactivation [14]: 1.19 ± 0.08 | EC50 [15]: 4.6 µM | V0.5act (half-point of channel activation) ([15]; 10 µM PD, LE1/WT3, mean ± SEM): −30.1 ± 1.6 mV | V0.5inact (V0.5 for C-type inactivation) ([15]; 10 µM PD, LE1/WT3, mean ± SEM): −44.6 ± 2.7 mV | z (equivalent charge) for activation ([15]; 10 µM PD, LE1/WT3, mean ± SEM): 4.20 ± 0.07 | z for activation (Figure 6 legend) ([15]; 10 µM PD, LE1/WT3, mean ± SEM): 4.2 ± 0.07 | z for inactivation ([15]; 10 µM PD, LE1/WT3, mean ± SEM): 1.24 ± 0.10 | nH (Hill coefficient) for fold increase in Itail-max ([15]; PD, LE1/WT3): 1.1
